Results published in ChEMBL document CHEMBL1134643 (J Med Chem, 2001).
Activity calls are given as the source filed them. The rule behind the calls is not given here.

How the values were obtained:
[1] = molecular target: Nociceptin receptor (Mus musculus) (UniProt P35377); test: Maximum receptor binding in the electrically stimulated mouse vas deferens; type: functional, tissue-based
Method in brief: (§1)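 Vas deferens from male Swiss mice (25-30 g) is held in Mg2+-free Krebs at 33 °C, gassed with 95% O2/5% CO2 at pH 7.4. Tissue is stimulated at 0.05 Hz with 1 ms supramaximal pulses under 0.3 g resting tension, and twitches are recorded isotonically.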

Nociceptin receptor [2] = molecular target: Nociceptin receptor (Mus musculus, UniProt P35377); test: Inhibition of [3H]NC-NH2 binding to mouse forebrain membranes; design: species or system Membrane
Mus musculus [3] = species on record: Mus musculus; test: Maximum receptor binding assay determined by using mouse forebrain membrane and [3H]NC-NH2; type: functional
Method in brief: (§2)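 Forebrains from male Swiss mice are homogenised in 50 mM Tris-HCl, 2 mM EDTA, 100 μM PMSF, pH 7.4. Membranes are preincubated 30 min at 37 °C and stored at -80 °C. Displacement uses 0.5 nM [3H]NC-NH2, 200 μg protein, and graded ligand concentrations up to 10 μM, for 120 min at 25 °C.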

Mus musculus [4] = species on record: Mus musculus; test: Maximum receptor binding assay determined by using mouse forebrain membrane and [3H]NC-NH2; Inactive; type: functional; method in brief: as §2
Mus musculus [5] = species on record: Mus musculus; test: Agonist activity of compound in the electrically stimulated mouse vas deferens; Inactive; type: functional; method in brief: as §1
Mus musculus [6] = species on record: Mus musculus; test: Antagonist activity of compound in the electrically stimulated mouse vas deferens; Inactive; type: functional
Method in brief: (§3)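 Peptides without agonist effect in the mouse vas deferens (Mg2+-free Krebs, 33 °C, 0.05 Hz, 1 ms pulses) are tested up to 10 μM. Each is added 15 min before a cumulative concentration-response curve to NC(1-13)-NH2. pKB is calculated with the Gaddum-Schild equation, taking slope as unity, from the concentration-ratio of equieffective agonist concentrations.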

Mus musculus [7] = species on record: Mus musculus; test: Maximum receptor binding using mouse forebrain membranes and [3H]NC-NH2; type: functional; conditions: Membrane; method in brief: as §2
Mus musculus [8] = species on record: Mus musculus; test: Maximum receptor binding assay determined by using mouse forebrain membrane and [3H]NC-NH2 at 10 uM; type: functional
Mus musculus [9] = species on record: Mus musculus; test: Antagonist activity of compound in the electrically stimulated mouse vas deferens; type: functional; method in brief: as §3
Nociceptin receptor [10] = molecular target: Nociceptin receptor (Homo sapiens, UniProt P41146); test: Inhibition of forskolin stimulated cAMP accumulation in CHO cells stably expressing the human OP4 receptor; type: functional, cell-based
Mus musculus [11] = species on record: Mus musculus; test: receptor binding constant using mouse forebrain membranes and [3H]NC-NH2 as radioligand; type: functional, Membrane; method in brief: as §2

Sequence of Nociceptin receptor (Mus musculus) (P35377 whole entry): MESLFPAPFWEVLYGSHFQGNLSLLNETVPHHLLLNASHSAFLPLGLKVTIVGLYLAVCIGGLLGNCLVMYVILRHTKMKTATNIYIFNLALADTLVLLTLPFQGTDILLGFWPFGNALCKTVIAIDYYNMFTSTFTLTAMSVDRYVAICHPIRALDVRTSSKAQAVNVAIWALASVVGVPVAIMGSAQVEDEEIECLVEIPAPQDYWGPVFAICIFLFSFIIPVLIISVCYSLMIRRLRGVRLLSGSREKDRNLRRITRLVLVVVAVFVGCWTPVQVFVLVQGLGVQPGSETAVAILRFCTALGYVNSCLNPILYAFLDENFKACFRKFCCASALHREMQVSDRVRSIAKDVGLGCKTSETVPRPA
Sequence of Nociceptin receptor (Mus musculus, UniProt P35377) (P35377 whole entry): as above
Sequence of Nociceptin receptor (Homo sapiens, UniProt P41146) (P41146 whole entry): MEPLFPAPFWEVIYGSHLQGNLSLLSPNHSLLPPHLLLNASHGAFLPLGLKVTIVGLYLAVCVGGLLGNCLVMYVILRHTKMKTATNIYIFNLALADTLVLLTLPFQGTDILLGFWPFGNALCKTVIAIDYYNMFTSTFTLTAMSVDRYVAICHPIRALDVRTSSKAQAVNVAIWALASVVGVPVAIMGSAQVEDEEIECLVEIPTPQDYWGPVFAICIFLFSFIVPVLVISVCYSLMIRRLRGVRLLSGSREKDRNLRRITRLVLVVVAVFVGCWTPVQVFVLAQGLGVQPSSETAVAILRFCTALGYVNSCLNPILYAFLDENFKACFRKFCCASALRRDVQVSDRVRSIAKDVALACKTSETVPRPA

Compound	Emax [1] [%]	Ki (Nociceptin receptor [2]) [nM]	further results
C[C@H](NC(=O)CNC(=O)[C@@H](NC(=O)[C@H](Cc1ccccc1F)NC(=O)CNC(=O)CNC(=O)[C@@H](N)Cc1ccccc1)[C@@H](C)O)C(=O)N[C@@H](CCCN=C(N)N)C(=O)N[C@@H](CCCCN)C(=O)N[C@@H](CO)C(=O)N[C@@H](C)C(=O)N[C@@H](CCCN=C(N)N)C(=O)N[C@@H](CCCCN)C(N)=O	-94	3.63	–
C[C@H](NC(=O)CNC(=O)[C@@H](NC(=O)[C@H](Cc1ccc2ccccc2c1)NC(=O)CNC(=O)CNC(=O)[C@@H](N)Cc1ccccc1)[C@@H](C)O)C(=O)N[C@@H](CCCN=C(N)N)C(=O)N[C@@H](CCCCN)C(=O)N[C@@H](CO)C(=O)N[C@@H](C)C(=O)N[C@@H](CCCN=C(N)N)C(=O)N[C@@H](CCCCN)C(N)=O	–	–	Emax (Mus musculus [3]): -75%
C[C@H](NC(=O)CNC(=O)[C@@H](NC(=O)[C@H](Cc1ccc(-c2ccccc2)cc1)NC(=O)CNC(=O)CNC(=O)[C@@H](N)Cc1ccccc1)[C@@H](C)O)C(=O)N[C@@H](CCCN=C(N)N)C(=O)N[C@@H](CCCCN)C(=O)N[C@@H](CO)C(=O)N[C@@H](C)C(=O)N[C@@H](CCCN=C(N)N)C(=O)N[C@@H](CCCCN)C(N)=O	–	–	Emax (Mus musculus [4]): inactive; Log EC50 (Mus musculus [5]): inactive; pKb (Mus musculus [6]): inactive
C[C@H](NC(=O)CNC(=O)[C@@H](NC(=O)[C@H](Cc1ccc(Br)cc1)NC(=O)CNC(=O)CNC(=O)[C@@H](N)Cc1ccccc1)[C@@H](C)O)C(=O)N[C@@H](CCCN=C(N)N)C(=O)N[C@@H](CCCCN)C(=O)N[C@@H](CO)C(=O)N[C@@H](C)C(=O)N[C@@H](CCCN=C(N)N)C(=O)N[C@@H](CCCCN)C(N)=O	-85	1.82	–
C[C@H](NC(=O)CNC(=O)[C@@H](NC(=O)[C@H](Cc1cccc2ccccc12)NC(=O)CNC(=O)CNC(=O)[C@@H](N)Cc1ccccc1)[C@@H](C)O)C(=O)N[C@@H](CCCN=C(N)N)C(=O)N[C@@H](CCCCN)C(=O)N[C@@H](CO)C(=O)N[C@@H](C)C(=O)N[C@@H](CCCN=C(N)N)C(=O)N[C@@H](CCCCN)C(N)=O	–	–	Emax (Mus musculus [7]): -80%
C[C@H](NC(=O)CNC(=O)[C@@H](NC(=O)[C@H](CC1CCCCC1)NC(=O)CNC(=O)CNC(=O)[C@@H](N)Cc1ccccc1)[C@@H](C)O)C(=O)N[C@@H](CCCN=C(N)N)C(=O)N[C@@H](CCCCN)C(=O)N[C@@H](CO)C(=O)N[C@@H](C)C(=O)N[C@@H](CCCN=C(N)N)C(=O)N[C@@H](CCCCN)C(N)=O	–	–	Emax (Mus musculus [8]): -34%
C[C@H](NC(=O)CNC(=O)[C@@H](NC(=O)[C@H](Cc1ccc(I)cc1)NC(=O)CNC(=O)CNC(=O)[C@@H](N)Cc1ccccc1)[C@@H](C)O)C(=O)N[C@@H](CCCN=C(N)N)C(=O)N[C@@H](CCCCN)C(=O)N[C@@H](CO)C(=O)N[C@@H](C)C(=O)N[C@@H](CCCN=C(N)N)C(=O)N[C@@H](CCCCN)C(N)=O	-76	17.4	–
C[C@H](NC(=O)CNC(=O)[C@@H](NC(=O)[C@H](Cc1ccccc1)NC(=O)CNC(=O)CNC(=O)[C@@H](N)Cc1ccccc1)[C@@H](C)O)C(=O)N[C@@H](CCCNC(=N)N)C(=O)N[C@@H](CCCCN)C(=O)N[C@@H](CO)C(=O)N[C@@H](C)C(=O)N[C@@H](CCCNC(=N)N)C(=O)N[C@@H](CCCCN)C(N)=O	–	–	Emax (Mus musculus [3]): -82%
C[C@H](NC(=O)CNC(=O)[C@@H](NC(=O)[C@H](Cc1ccc(O)cc1)NC(=O)CNC(=O)CNC(=O)[C@@H](N)Cc1ccccc1)[C@@H](C)O)C(=O)N[C@@H](CCCN=C(N)N)C(=O)N[C@@H](CCCCN)C(=O)N[C@@H](CO)C(=O)N[C@@H](C)C(=O)N[C@@H](CCCN=C(N)N)C(=O)N[C@@H](CCCCN)C(N)=O	–	501	pKb (Mus musculus [9]): 5.47; EC50 (Nociceptin receptor [10]): 135 nM
C[C@H](NC(=O)CNC(=O)[C@@H](NC(=O)[C@H](Cc1ccc(C#N)cc1)NC(=O)CNC(=O)CNC(=O)[C@@H](N)Cc1ccccc1)[C@@H](C)O)C(=O)N[C@@H](CCCN=C(N)N)C(=O)N[C@@H](CCCCN)C(=O)N[C@@H](CO)C(=O)N[C@@H](C)C(=O)N[C@@H](CCCN=C(N)N)C(=O)N[C@@H](CCCCN)C(N)=O	-84	0.603	–
CC(C)C[C@H](NC(=O)[C@H](CCCCN)NC(=O)[C@H](CCCN=C(N)N)NC(=O)[C@H](C)NC(=O)[C@H](CO)NC(=O)[C@H](CCCCN)NC(=O)[C@H](CCCN=C(N)N)NC(=O)[C@H](C)NC(=O)CNC(=O)[C@@H](NC(=O)[C@H](Cc1ccccc1)NC(=O)CNC(=O)CNC(=O)[C@@H](N)Cc1ccccc1)[C@@H](C)O)C(=O)N[C@@H](C)C(=O)N[C@@H](CC(N)=O)C(=O)N[C@@H](CCC(N)=O)C(=O)O	–	1.91	–
C[C@H](NC(=O)CNC(=O)[C@@H](NC(=O)[C@@H](NC(=O)CNC(=O)CNC(=O)[C@@H](N)Cc1ccccc1)[C@@H](C)c1ccccc1)[C@@H](C)O)C(=O)N[C@@H](CCCN=C(N)N)C(=O)N[C@@H](CCCCN)C(=O)N[C@@H](CO)C(=O)N[C@@H](C)C(=O)N[C@@H](CCCN=C(N)N)C(=O)N[C@@H](CCCCN)C(N)=O	–	–	Emax (Mus musculus [3]): -86%
C[C@H](NC(=O)CNC(=O)[C@@H](NC(=O)[C@H](Cc1ccc(C(F)(F)F)cc1)NC(=O)CNC(=O)CNC(=O)[C@@H](N)Cc1ccccc1)[C@@H](C)O)C(=O)N[C@@H](CCCN=C(N)N)C(=O)N[C@@H](CCCCN)C(=O)N[C@@H](CO)C(=O)N[C@@H](C)C(=O)N[C@@H](CCCN=C(N)N)C(=O)N[C@@H](CCCCN)C(N)=O	-75	1	–
C[C@H](NC(=O)CNC(=O)[C@@H](NC(=O)[C@H](Cc1cccc(F)c1)NC(=O)CNC(=O)CNC(=O)[C@@H](N)Cc1ccccc1)[C@@H](C)O)C(=O)N[C@@H](CCCN=C(N)N)C(=O)N[C@@H](CCCCN)C(=O)N[C@@H](CO)C(=O)N[C@@H](C)C(=O)N[C@@H](CCCN=C(N)N)C(=O)N[C@@H](CCCCN)C(N)=O	-90	0.891	–
C[C@H](NC(=O)CNC(=O)[C@@H](NC(=O)[C@H](Cc1ccc(Cl)cc1)NC(=O)CNC(=O)CNC(=O)[C@@H](N)Cc1ccccc1)[C@@H](C)O)C(=O)N[C@@H](CCCN=C(N)N)C(=O)N[C@@H](CCCCN)C(=O)N[C@@H](CO)C(=O)N[C@@H](C)C(=O)N[C@@H](CCCN=C(N)N)C(=O)N[C@@H](CCCCN)C(N)=O	-82	0.794	–
C[C@H](NC(=O)CNC(=O)[C@@H](NC(=O)[C@H](Cc1ccc(F)cc1)NC(=O)CNC(=O)CNC(=O)[C@@H](N)Cc1ccccc1)[C@@H](C)O)C(=O)N[C@@H](CCCN=C(N)N)C(=O)N[C@@H](CCCCN)C(=O)N[C@@H](CO)C(=O)N[C@@H](C)C(=O)N[C@@H](CCCN=C(N)N)C(=O)N[C@@H](CCCCN)C(N)=O	-85	0.398	–
C[C@H](NC(=O)CNC(=O)[C@@H](NC(=O)[C@H](Cc1ccccc1)N(C)C(=O)CNC(=O)CNC(=O)[C@@H](N)Cc1ccccc1)[C@@H](C)O)C(=O)N[C@@H](CCCN=C(N)N)C(=O)N[C@@H](CCCCN)C(=O)N[C@@H](CO)C(=O)N[C@@H](C)C(=O)N[C@@H](CCCN=C(N)N)C(=O)N[C@@H](CCCCN)C(N)=O	–	–	Emax (Mus musculus [3]): -84%
C[C@H](NC(=O)CNC(=O)[C@@H](NC(=O)[C@H](Cc1ccc(N)cc1)NC(=O)CNC(=O)CNC(=O)[C@@H](N)Cc1ccccc1)[C@@H](C)O)C(=O)N[C@@H](CCCN=C(N)N)C(=O)N[C@@H](CCCCN)C(=O)N[C@@H](CO)C(=O)N[C@@H](C)C(=O)N[C@@H](CCCN=C(N)N)C(=O)N[C@@H](CCCCN)C(N)=O	-23	1780	–
COc1ccc(C[C@H](NC(=O)CNC(=O)CNC(=O)[C@@H](N)Cc2ccccc2)C(=O)N[C@H](C(=O)NCC(=O)N[C@@H](C)C(=O)N[C@@H](CCCN=C(N)N)C(=O)N[C@@H](CCCCN)C(=O)N[C@@H](CO)C(=O)N[C@@H](C)C(=O)N[C@@H](CCCN=C(N)N)C(=O)N[C@@H](CCCCN)C(N)=O)[C@@H](C)O)cc1	-80	89.1	EC50 (Nociceptin receptor [10]): 63.1 nM
C[C@H](NC(=O)CNC(=O)[C@@H](NC(=O)[C@H](Cc1ccc([N+](=O)[O-])cc1)NC(=O)CNC(=O)CNC(=O)[C@@H](N)Cc1ccccc1)[C@@H](C)O)C(=O)N[C@@H](CCCN=C(N)N)C(=O)N[C@@H](CCCCN)C(=O)N[C@@H](CO)C(=O)N[C@@H](C)C(=O)N[C@@H](CCCN=C(N)N)C(=O)N[C@@H](CCCCN)C(N)=O	-86	0.302	–
C[C@H](NC(=O)CNC(=O)[C@@H](NC(=O)CN(Cc1ccccc1)C(=O)CNC(=O)CNC(=O)[C@@H](N)Cc1ccccc1)[C@@H](C)O)C(=O)N[C@@H](CCCN=C(N)N)C(=O)N[C@@H](CCCCN)C(=O)N[C@@H](CO)C(=O)N[C@@H](C)C(=O)N[C@@H](CCCN=C(N)N)C(=O)N[C@@H](CCCCN)C(N)=O	–	–	Emax (Mus musculus [8]): -16%
Cc1ccc(C[C@H](NC(=O)CNC(=O)CNC(=O)[C@@H](N)Cc2ccccc2)C(=O)N[C@H](C(=O)NCC(=O)N[C@@H](C)C(=O)N[C@@H](CCCN=C(N)N)C(=O)N[C@@H](CCCCN)C(=O)N[C@@H](CO)C(=O)N[C@@H](C)C(=O)N[C@@H](CCCN=C(N)N)C(=O)N[C@@H](CCCCN)C(N)=O)[C@@H](C)O)cc1	-73	–	Log Ki (Mus musculus [11]): -7.84
